The record followed here is ChEMBL document CHEMBL1139822, “Cytotoxicity of the novel spin trapping compound 5-ethoxycarbonyl-3,5-dimethyl-pyrroline N-oxide (3,5-EDPO) and its derivatives” (Bioorg Med Chem Lett, 2007).

Data set [1] deals with SW480. Kind of data set: Cytotoxicity against human SW480 cells at 50 mM after 24 hrs. The class given is functional. The gist of the method: (§1)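 Human colon carcinoma SW480 cultures were exposed to spin traps at 10 to 100 mM for 24 h. Cytotoxicity was read as the dose-dependent loss in cell number. LDH released into the culture supernatant was also measured and expressed per cell as % of non-treated control. Apoptotic nuclei were stained to distinguish necrosis from apoptosis.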

The subject of data set [2] is Hepatocyte. The experiment in a line: Cytotoxicity in primary rat hepatocytes assessed as decrease in number of hepatocytes after 24 hrs. Also on record: scale not given: the % may be the effect or the level left. The class given is cell-based.
The subject of data set [3] is Hepatocyte. The experiment in a line: Cytotoxicity in primary rat hepatocytes assessed as increase in LDH release after 24 hrs. The class given is cell-based. On the technique in general: LDH in the medium is a marker of cell lysis.
Data set [4] concerns SW480. Kind of data set: Cytotoxicity against human SW480 cells at 100 mM after 24 hrs. The class given is functional. The gist of the method:
as §1

Molecules are shown by their SMILES.

As for `CC1C=[N+]([O-])C(C)(C(=O)OC(C)C)C1` (stereo unspecified), the Activity in the data set with SW480 [1] is on record as less than 25%; in the data set on Hepatocyte [2], 60%; with Hepatocyte [3] it was “Active”.
As to `CCCOC(=O)C1(C)CC(C)C=[N+]1[O-]` (stereo unspecified), in the data set with SW480 [1], the Activity is less than 25%.
For `CCCOC(=O)C1(C)C(C)CC=[N+]1[O-]` (stereo unspecified), the Activity in the data set on SW480 [4] came to 95%.
For `CCOC(=O)C1(C)C(C)CC=[N+]1[O-]` (stereo unspecified), the Activity in the data set with SW480 [1] is reported as less than 25%; in the data set on Hepatocyte [2] it was 60%; with Hepatocyte [3], “Active”.
As to `CCOC(=O)C1(C)CC(C)C=[N+]1[O-]` (stereo unspecified), the values for the Activity with SW480 [1], in the data set on Hepatocyte [2] and in the data set on Hepatocyte [3] were less than 25%, 60% and “Active”, respectively.
